{"data": "Measured values from different studies", "target": "LIM domain kinase 1 (LIMK1, Homo sapiens, UniProt P53667)", "note": "Compare with care: the assays were run in different laboratories."}
{"Structure (SMILES)": "N#CC1(c2ccccn2)CCN(Cc2cc(C(=O)N3CCCC3)c(=O)n3ccccc23)CC1", "effect on": "cell-free assay", "method": "competition with immobilised ligand", "concentration": "1 µM", "remaining binding [%]": 98}
{"Structure (SMILES)": "COc1ccnn2ncc(-c3ccnc(N(C)C)n3)c12", "effect on": "binding", "concentration": "1 µM", "remaining binding [%]": 100}
{"Structure (SMILES)": "CCCCN(CCCC)C(=O)CN1C[C@@H](c2cc(OC)c3c(c2)OCO3)[C@H](C(=O)O)[C@H]1CC(C)(C)CCC", "effect on": "cell-free assay", "method": "competition with immobilised ligand", "concentration": "1 µM", "remaining binding [%]": 99}
{"Structure (SMILES)": "O=C(c1ccc(Nc2ncc(Cl)c(-c3cc4ccccc4s3)n2)cc1)N1CCC(N2CCCC2)CC1", "effect on": "binding", "method": "competition with immobilised ligand", "concentration": "1 µM", "remaining binding [%]": 53}
{"Structure (SMILES)": "Cc1cnn2ncc(-c3ccnc(N(C)C)n3)c2c1", "effect on": "binding", "concentration": "1 µM", "remaining binding [%]": 100}
{"Structure (SMILES)": "COc1cnc(Nc2cccc(S(N)(=O)=O)c2)nc1N1CCN(c2ccccc2)C(=O)C1", "effect on": "binding", "method": "competition with immobilised ligand", "concentration": "1 µM", "remaining binding [%]": 100}
{"Structure (SMILES)": "O=C(c1ccc(Nc2nccc(-c3cc4ccccc4s3)n2)cc1)N1CCC(N2CCCC2)CC1", "effect on": "binding", "method": "competition with immobilised ligand", "concentration": "1 µM", "remaining binding [%]": 20}
{"Structure (SMILES)": "O=C(NCc1ncc(C(F)(F)F)cc1Cl)c1ccc2c(c1)C1(CCS(=O)(=O)CC1)[C@@H](C1CC1)N2S(=O)(=O)c1ccc(F)cc1", "effect on": "cell-free assay", "method": "competition with immobilised ligand", "concentration": "1 µM", "remaining binding [%]": 91}
{"Structure (SMILES)": "Cc1cnc(Nc2ccc(C(=O)N3CCC(N4CCCC4)CC3)cc2)nc1-c1cc2ccccc2s1", "effect on": "binding", "method": "competition with immobilised ligand", "concentration": "1 µM", "remaining binding [%]": 55}
{"Structure (SMILES)": "CCC(=O)N[C@H]1CC[C@@H](C(=O)N(C)c2ccc(-c3nc4ccccc4o3)cc2)C1", "effect on": "cell-free assay", "method": "competition with immobilised ligand", "concentration": "1 µM", "remaining binding [%]": 86}
{"Structure (SMILES)": "C=CC(=O)N1CCC(C(=O)NCC(=O)N2CCN(c3nc(-c4cnc(N)nc4C(F)F)nc(N4CCOCC4)n3)CC2)CC1", "effect on": "binding", "method": "competition with immobilised ligand", "concentration": "1 µM", "remaining binding [%]": 100}
{"Structure (SMILES)": "N[C@@H]1CCN(c2nccc(-c3cnn4ncccc34)n2)C1", "effect on": "binding", "concentration": "1 µM", "remaining binding [%]": 73}
{"Structure (SMILES)": "Cc1cc(NC(=O)c2cccc(S(F)(F)(F)(F)F)c2)cc(-n2ccn3nc(-c4cccnc4)cc23)c1", "effect on": "cell-free assay", "method": "competition with immobilised ligand", "concentration": "1 µM", "remaining binding [%]": 100}
{"Structure (SMILES)": "C[C@@H](c1ccc(-n2cnc3c(N)ncnc32)cc1)N1CCc2nn(C)c(Cc3ccccc3)c2C1=O", "effect on": "binding", "method": "competition with immobilised ligand", "concentration": "0.1 µM", "remaining binding [%]": 65}
{"Structure (SMILES)": "CNCc1ccccc1-c1csc([C@@H](C)Nc2nc(C)nc3cc(OC)c(OC)cc23)c1", "effect on": "cell-free assay", "method": "competition with immobilised ligand", "concentration": "1 µM", "remaining binding [%]": 99}
{"Structure (SMILES)": "CN(C)c1nccc(-c2cnc3ncccn23)n1", "effect on": "binding", "concentration": "1 µM", "remaining binding [%]": 100}
{"Structure (SMILES)": "O=C(Nc1c[nH]nc1C(=O)NC1CCNCC1)c1cc(F)cc(F)c1", "effect on": "binding", "method": "competition with immobilised ligand", "concentration": "1 µM", "remaining binding [%]": 97}
{"Structure (SMILES)": "CC1CCCN1c1nccc(-c2cnn3ncccc23)n1 (stereo not drawn)", "effect on": "binding", "concentration": "1 µM", "remaining binding [%]": 100}
{"Structure (SMILES)": "CNC(=O)[C@@H]1CC[C@@H](n2c(-c3ccc4cnccc4c3)nc3ccc(C(=O)NCc4cccc(C(N)=O)c4)cc32)C1", "effect on": "binding", "method": "competition with immobilised ligand", "concentration": "1 µM", "remaining binding [%]": 100}
{"Structure (SMILES)": "C[C@@H]1CCN(c2nccc(-c3cnn4ncccc34)n2)C1", "effect on": "binding", "concentration": "1 µM", "remaining binding [%]": 100}
{"Structure (SMILES)": "c1cncc(-c2cccc(Nc3nccc(NC4CCCCC4)n3)c2)c1", "effect on": "binding", "method": "competition with immobilised ligand", "concentration": "10 µM", "remaining binding [%]": 56}
